Consider 15 compounds from ChEMBL document CHEMBL2311257, “Synthesis and antioxidant activity of thymol and carvacrol based Schiff bases” (Bioorg Med Chem Lett, 2013).

In brackets after ≈: the same amount, converted by molar mass. Activity calls are given as the source filed them. The calls are words filed in the database; no cut-off is given here.

Format in all cases: functional
The test system of assay [1] is Radical scavenging activity. Description: Antioxidant activity assessed as DPPH radical scavenging activity in chloroform solution at 5 ug/mL. Background: The DPPH test is a chemical assay of radical scavenging.
The subject of assay [2] is Radical scavenging activity. The experiment in a line: Antioxidant activity assessed as DPPH radical scavenging activity in chloroform solution at 50 ug/mL.
Assay [3] has as its system Radical scavenging activity. Description: Antioxidant activity assessed as DPPH radical scavenging activity in chloroform solution at 10 ug/mL.
The subject of assay [4] is Radical scavenging activity. Description: Antioxidant activity assessed as DPPH radical scavenging activity in ethanol solution at 50 ug/mL. In a few lines:
(§1)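 Compound dissolved in ethanol, then ethanolic DPPH added. Incubated 30 min in the dark. DPPH decrease read as absorbance at 517 nm against an ethanol blank, with ascorbic acid as reference. % activity = [(A0 − Ai)/A0] × 100, where A0 is absorbance without compound and Ai with compound. IC50 taken from activity across concentrations.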

A short description of assay [5]: Antioxidant activity assessed as ABTS radical scavenging activity at 5 ug/mL. Summed up:
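ABTS radical cation solution diluted in ethanol to an absorbance of 0.7–0.9 at 734 nm, 30 °C. Equal volume added to ethanolic compound solution (5 µg/mL). Absorbance read after 1 min and converted to percent inhibition.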

For assay [6], the system named is Radical scavenging activity. The experiment in a line: Antioxidant activity assessed as DPPH radical scavenging activity in ethanol solution at 5 ug/mL. Summed up: as §1
The subject of assay [7] is Radical scavenging activity. Description: Antioxidant activity assessed as DPPH radical scavenging activity in chloroform solution.
The subject of assay [8] is Radical scavenging activity. The experiment in a line: Antioxidant activity assessed as DPPH radical scavenging activity in chloroform solution at 25 ug/mL.
Assay [9] has as its system Radical scavenging activity. Description: Antioxidant activity assessed as DPPH radical scavenging activity in ethanol solution at 25 ug/mL. Summed up:
as §1

In assay [10] the test system is Radical scavenging activity. Description: Antioxidant activity assessed as DPPH radical scavenging activity in chloroform solution at 100 ug/mL.
The subject of assay [11] is Radical scavenging activity. The experiment in a line: Antioxidant activity assessed as DPPH radical scavenging activity in ethanol solution at 100 ug/mL. Summed up: as §1
Assay [12] has as its system Radical scavenging activity. The experiment in a line: Antioxidant activity assessed as DPPH radical scavenging activity in ethanol solution. Summed up: as §1
In assay [13] the test system is Radical scavenging activity. The experiment in a line: Antioxidant activity assessed as DPPH radical scavenging activity in ethanol solution at 10 ug/mL. Summed up: as §1

In general, IC50 refers to the concentration at which inhibition is half-maximal. For `Cc1cc(O)c(C(C)(C)C)cc1/N=C/c1ccc(O)cc1`, the Activity in assay [1] is 31%; in assay [2], 82.3%; in assay [3] it was 49.6%; in assay [4] it was 89.3%; in [6], 31%; in [8] it was 63.3%. The Activity in assay [9] came out at 70.9%; in assay [10], 92.6%; in [11] it was 94.6%; in assay [13], 50.8%. Further, in assay [5], the outcome was Active. Besides, the IC50 in assay [7] turned out to be 14.26 µg/mL (≈ 50.3 µM); in [12], 8.77 µg/mL (≈ 30.9 µM).
Turning to `COc1cc(/C=N/c2cc(C)c(O)cc2C(C)C)cc(OC)c1`, the Activity in assay [1] turned out to be 20.4%; in assay [2] it was 79.1%; in assay [3], 39.3%; in assay [4], 74.2%; in [6] it was 27.5%; in [8], 61.7%. The Activity was found to be 65.7% in assay [9], 88.4% in assay [10], 85.8% in assay [11] and 40.7% in assay [13]. Moreover, the result in [5] was Active. The concentration for half-maximal inhibition (IC50) in [7] came to 25.79 µg/mL (≈ 82.3 µM); in assay [12], 22.02 µg/mL (≈ 70.3 µM).
For the compound `COc1ccc(/C=N/c2cc(C(C)(C)C)c(O)cc2C)cc1`, the Activity in [1] stood at 19.7%; in assay [2], 87.3%; in [3], 36.3%; in assay [4], 83.4%; in assay [6] it was 29.2%; in assay [8], 82.6%. Further, the Activity turned out to be 65% in [9], 89.8% in assay [10], 90.6% in assay [11] and 50% in assay [13]. The outcome in [5] was Active. For the same compound, the 50% inhibitory concentration (IC50) in assay [7] is 17.55 µg/mL (≈ 59 µM); in assay [12] it was 13.92 µg/mL (≈ 46.8 µM).
As to `Cc1cc(/N=C/c2ccc(O)cc2)c(C(C)C)cc1O`, the Activity in [1] was determined as 36.1%; in [2], 75.9%; in assay [3] it was 42.8%; in assay [4] it was 82.9%; in [6] it was 33.7%; in [8], 66.2%. Moreover, the Activity in [9] stood at 70.4%; in assay [10] it was 88.1%; in assay [11], 92.2%; in assay [13] it was 48.6%. Also, in [5], the result was Active. The IC50 in assay [7] came to 15.13 µg/mL (≈ 56.2 µM); in assay [12], 9.76 µg/mL (≈ 36.2 µM).
As to `Cc1cc(O)c(C(C)(C)C)cc1/N=C/c1cc(Br)c(O)c(Br)c1`, the Activity was determined as 24.2% in assay [1]; 85.7% in assay [2]; 50.3% in assay [3]; 95.8% in assay [4]; 23.9% in assay [6]; 78.5% in assay [8]. Moreover, the Activity came out at 82.8% in assay [9], 95.3% in assay [10], 95.8% in [11] and 49% in [13]. Moreover, in assay [5], the outcome was Active. Further, the 50% inhibitory concentration (IC50) in [7] was 10.69 µg/mL (≈ 24.2 µM); in [12] it was 7.55 µg/mL (≈ 17.1 µM).
As for `Cc1cc(O)c(C(C)C)cc1/N=C/c1cc(Br)c(O)c(Br)c1`, the Activity is 25.2% in assay [1]; 77.4% in [2]; 46.1% in assay [3]; 92.3% in [4]; 24.1% in assay [6]; 69.2% in assay [8]. The Activity turned out to be 78.7% in assay [9], 90.1% in assay [10], 95.2% in assay [11] and 51.8% in assay [13]. Moreover, the outcome in assay [5] was Active. Also, the 50% inhibitory concentration (IC50) in [7] was 17.98 µg/mL (≈ 42.1 µM); in assay [12], 8.33 µg/mL (≈ 19.5 µM).
Regarding `Cc1cc(O)c(C(C)C)cc1/N=C/c1ccc(O)cc1`, the Activity worked out at 26% in assay [1]; 84.5% in assay [2]; 50% in assay [3]; 89.8% in assay [4]; 24.4% in assay [6]; 70.2% in assay [8]. The Activity in assay [9] is 77.1%; in assay [10], 93%; in assay [11], 92.9%; in assay [13], 51.8%. Moreover, in [5], the outcome was Active. Further, the values for the IC50 in [7] and in assay [12] were 13.32 µg/mL (≈ 49.5 µM) and 9.02 µg/mL (≈ 33.5 µM), respectively.
As to `Cc1cc(/N=C/c2cc(Br)c(O)c(Br)c2)c(C(C)C)cc1O`, the Activity in assay [1] came to 31.7%; in assay [2], 85.8%; in assay [3], 45.4%; in [4] it was 88.2%; in assay [6], 33.3%; in assay [8] it was 69%. Moreover, the Activity turned out to be 74.6% in assay [9], 91.3% in assay [10], 95.2% in [11] and 47.6% in [13]. The result in [5] was Active. For the same compound, the results for the IC50 in [7] and in assay [12] were 12.6 µg/mL (≈ 29.5 µM) and 7.85 µg/mL (≈ 18.4 µM), respectively.
For the compound `COc1ccc(/C=N/c2cc(C(C)C)c(O)cc2C)cc1OC`, the Activity is 20.6% in [1]; 85.2% in assay [2]; 41.9% in assay [3]; 84.1% in [4]; 19.7% in [6]; 72% in assay [8]. For the same compound, the Activity in assay [9] was 73.4%; in [10] it was 88.9%; in assay [11], 89.4%; in [13], 43.3%. The outcome in [5] was Active. Moreover, the half-inhibitory concentration (IC50) in [7] stood at 19.12 µg/mL (≈ 61 µM); in [12], 18.66 µg/mL (≈ 59.5 µM).
As for `Cc1cc(O)c(C(C)(C)C)cc1/N=C/c1cc(Br)cc(Br)c1O`, the Activity in assay [1] was found to be 24.6%; in assay [2] it was 86.1%; in assay [3], 45.2%; in [4] it was 88.8%; in [6], 26.7%; in [8] it was 76.4%. Moreover, the Activity in [9] was determined as 72.7%; in [10], 90.7%; in [11] it was 90.1%; in [13] it was 48.2%. Besides, the outcome in assay [5] was Active. Also, the concentration for half-maximal inhibition (IC50) was 13.46 µg/mL (≈ 30.5 µM) in assay [7] and 11.45 µg/mL (≈ 26 µM) in [12].
In the case of `Cc1cc(O)c(C(C)C)cc1/N=C/c1ccccc1O`, the Activity in assay [1] was found to be 23.9%; in assay [2] it was 88.1%; in assay [3], 47.1%; in assay [4] it was 82%; in assay [6], 29.2%; in assay [8] it was 70.6%. Also, the Activity in assay [9] is 70.7%; in [10], 91%; in assay [11], 88.3%; in assay [13], 49.3%. Moreover, the outcome in [5] was Active. Further, the IC50 in [7] came to 14.77 µg/mL (≈ 54.8 µM); in assay [12], 11.79 µg/mL (≈ 43.8 µM).
As to `COc1ccc(/C=N/c2cc(C(C)C)c(O)cc2C)cc1`, the Activity is 21.8% in assay [1]; 87.7% in [2]; 44.6% in [3]; 85% in assay [4]; 27.3% in assay [6]; 74.1% in assay [8]. The Activity in [9] stood at 77.5%; in assay [10] it was 90.2%; in assay [11], 88.5%; in assay [13], 43.3%. Further, the outcome in assay [5] was Active. Also, the IC50 in assay [7] stood at 15.79 µg/mL (≈ 55.7 µM); in assay [12] it was 12.54 µg/mL (≈ 44.3 µM).
Consider `COc1cc(/C=N/c2cc(C(C)C)c(O)cc2C)cc(OC)c1`, for which the Activity in assay [1] came out at 21.8%; in assay [2], 84.2%; in assay [3], 37%; in [4], 71.5%; in [6], 24.5%; in assay [8], 59.5%. The Activity in assay [9] was 62.9%; in [10] it was 89.1%; in assay [11], 78.4%; in assay [13], 40.4%. Moreover, the result in [5] was Active. Also, the results for the IC50 in assay [7] and in assay [12] were 25.47 µg/mL (≈ 81.3 µM) and 26.71 µg/mL (≈ 85.2 µM), respectively.
As to `Cc1cc(O)c(C(C)(C)C)cc1/N=C/c1ccccc1O`, the Activity in assay [1] was found to be 24.9%; in assay [2], 85.7%; in assay [3], 48.6%; in assay [4], 86.4%; in [6] it was 29%; in assay [8], 70%. For the same compound, the Activity came out at 69.6% in assay [9], 90.9% in [10], 90.7% in assay [11] and 51% in assay [13]. Also, the outcome in [5] was Active. Also, the IC50 amounted to 14.36 µg/mL (≈ 50.7 µM) in [7] and 10.54 µg/mL (≈ 37.2 µM) in [12].
Take `Cc1cc(O)c(C(C)C)cc1/N=C/c1cc(Br)cc(Br)c1O`: the Activity stood at 24.3% in assay [1]; 78.1% in assay [2]; 45.1% in assay [3]; 85.9% in assay [4]; 26.8% in assay [6]; 68.3% in assay [8]. For the same compound, the Activity in assay [9] came to 75.9%; in [10] it was 85.3%; in assay [11] it was 88.7%; in assay [13] it was 44.2%. Also, the outcome in assay [5] was Active. For the same compound, the figures for the IC50 in assay [7] and in [12] were 19.19 µg/mL (≈ 44.9 µM) and 12.76 µg/mL (≈ 29.9 µM), respectively.
